# From ChEMBL document CHEMBL1914423, “New imidazo[2,1-b]thiazole derivatives: synthesis, in vitro anticancer evaluation, and in silico studies” (Eur J Med Chem, 2011)
# Experiments:
# Assay type in all cases: functional
# [1] = tested on: K562; experiment: Anticancer activity against human K562 cells after 48 hrs by SRB assay; conditions: K562, 48 h
# Summary of the method: (§1)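 NCI five-dose screen. Cells in RPMI 1640 with 5% FBS and 2 mM L-glutamine, seeded at 5000–40,000 cells/well according to doubling time, then pre-incubated 24 h at 37 °C in 5% CO2. Drugs dissolved in DMSO, five concentrations by 10-fold or 1/2-log dilution. Cells fixed with TCA, SRB-stained, A515 read. IC50 solved from [(Ti−Tz)/(C−Tz)]×100 = 50.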
# [2] = tested on: MOLT-4; experiment: Anticancer activity against human MOLT4 cells after 48 hrs by SRB assay; conditions: MOLT-4, 48 h
# [3] = tested on: RPMI-8226; experiment: Anticancer activity against human RPMI8226 cells after 48 hrs by SRB assay; conditions: RPMI-8226, 48 h
# [4] = tested on: SR; experiment: Anticancer activity against human SR cells after 48 hrs by SRB assay
# Summary of the method: (§2)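 NCI-60 five-dose mode: cells in RPMI 1640 with 5% FBS and 2 mM glutamine, plated at 5000–40,000 cells/well, and preincubated 24 h, with time-zero plates TCA-fixed. Drug given at five concentrations (10-fold or ½-log serial dilutions). Cold TCA fixation 60 min at 4 °C, SRB stain, Tris solubilization, A515. IC50 taken where [(Ti−Tz)/(C−Tz)]×100 = 50.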
# [5] = tested on: A549; experiment: Anticancer activity against human A549 cells after 48 hrs by SRB assay; conditions: A549, 48 h; summary of the method: as §1
# [6] = tested on: EKVX; experiment: Anticancer activity against human EKVX cells after 48 hrs by SRB assay; summary of the method: as §1
# [7] = tested on: NCI-H226; experiment: Anticancer activity against human NCI-H226 cells after 48 hrs by SRB assay; conditions: NCI-H226, 48 h
# [8] = tested on: NCI-H23; experiment: Anticancer activity against human NCI-H23 cells after 48 hrs by SRB assay; conditions: NCI-H23, 48 h
# [9] = tested on: HCC 2998; experiment: Anticancer activity against human HCC2998 cells after 48 hrs by SRB assay; conditions: HCC 2998, 48 h; summary of the method: as §1
# [10] = tested on: SW-620; experiment: Anticancer activity against human SW620 cells after 48 hrs by SRB assay; conditions: SW-620, 48 h; summary of the method: as §2
# [11] = tested on: SF-268; experiment: Anticancer activity against human SF268 cells after 48 hrs by SRB assay; conditions: SF-268, 48 h
# [12] = tested on: SF-539; experiment: Anticancer activity against human SF539 cells after 48 hrs by SRB assay; conditions: SF-539, 48 h
# [13] = tested on: SNB-19; experiment: Anticancer activity against human SNB19 cells after 48 hrs by SRB assay; conditions: SNB-19, 48 h
# [14] = tested on: SNB-75; experiment: Anticancer activity against human SNB75 cells after 48 hrs by SRB assay; conditions: SNB-75, 48 h
# [15] = tested on: LOX IMVI; experiment: Anticancer activity against human LOXIMVI cells after 48 hrs by SRB assay; summary of the method: as §1
# [16] = tested on: SK-MEL-5; experiment: Anticancer activity against human SK-MEL-5 cells after 48 hrs by SRB assay; conditions: SK-MEL-5, 48 h
# [17] = tested on: UACC-257; experiment: Anticancer activity against human UACC257 cells after 48 hrs by SRB assay; conditions: UACC-257, 48 h; summary of the method: as §2
# [18] = tested on: IGROV-1; experiment: Anticancer activity against human IGROV1 cells after 48 hrs by SRB assay; conditions: IGROV-1, 48 h; summary of the method: as §1
# [19] = tested on: OVCAR-4; experiment: Anticancer activity against human OVCAR4 cells after 48 hrs by SRB assay; conditions: OVCAR-4, 48 h
# [20] = tested on: OVCAR-5; experiment: Anticancer activity against human OVCAR5 cells after 48 hrs by SRB assay; conditions: OVCAR-5, 48 h
# [21] = tested on: OVCAR-8; experiment: Anticancer activity against human OVCAR8 cells after 48 hrs by SRB assay; conditions: OVCAR-8, 48 h
# [22] = tested on: A498; experiment: Anticancer activity against human A498 cells after 48 hrs by SRB assay; conditions: A498, 48 h; summary of the method: as §1
# [23] = tested on: RXF 393; experiment: Anticancer activity against human RXF393 cells after 48 hrs by SRB assay; conditions: RXF 393, 48 h
# [24] = tested on: TK-10; experiment: Anticancer activity against human TK10 cells after 48 hrs by SRB assay; conditions: TK-10, 48 h; summary of the method: as §2
# [25] = tested on: UO-31; experiment: Anticancer activity against human UO31 cells after 48 hrs by SRB assay; conditions: UO-31, 48 h; summary of the method: as §2
# [26] = tested on: PC-3; experiment: Anticancer activity against human PC3 cells after 48 hrs by SRB assay; conditions: PC-3, 48 h
# [27] = tested on: DU-145; experiment: Anticancer activity against human DU145 cells after 48 hrs by SRB assay; conditions: DU-145, 48 h; summary of the method: as §1
# [28] = tested on: MCF7; experiment: Anticancer activity against human MCF7 cells after 48 hrs by SRB assay; conditions: MCF7, 48 h; summary of the method: as §1
# [29] = tested on: MDA-MB-468; experiment: Anticancer activity against human MDA-MB-468 cells after 48 hrs by SRB assay; conditions: MDA-MB-468, 48 h
# [30] = read-out: LC50 (the source's name)
structure (smiles),measurement,setting,value
COc1cccc(-c2nc3sccn3c2-c2ccnc(NCCNC(=O)Nc3cccc(C(F)(F)F)c3)n2)c1,GI50,[1],3.48 µM
same,TGI,[1],> 100 µM
same,CC50,[1]; [30],> 100 µM
same,GI50,[2],3.27 µM
same,TGI,[2],9.94 µM
same,CC50,[2]; [30],> 100 µM
same,GI50,[3],1.92 µM
same,LC50,[3],> 100 µM
same,TGI,[3],5.11 µM
same,GI50,[4],3.75 µM
same,TGI,[4],29.7 µM
same,CC50,[4]; [30],> 100 µM
same,GI50,[5],3.82 µM
same,LC50 (concentration giving 50% net tumour cell kill),[5],> 100 µM
same,TGI,[5],17.1 µM
same,GI50,[6],3.55 µM
same,LC50,[6],> 100 µM
same,TGI,[6],59.6 µM
same,GI50,[7],4.58 µM
same,LC50 (concentration killing 50% of tumour cells),[7],> 100 µM
same,TGI,[7],68.6 µM
same,GI50,[8],3.42 µM
same,LC50 (50% lethal concentration),[8],> 100 µM
same,TGI,[8],76.9 µM
same,GI50,[9],3.75 µM
same,TGI,[9],18.7 µM
same,CC50,[9]; [30],> 100 µM
same,GI50,[10],4.47 µM
same,TGI,[10],91.5 µM
same,CC50,[10]; [30],> 100 µM
same,GI50,[11],4.59 µM
same,TGI,[11],43.4 µM
same,CC50,[11]; [30],> 100 µM
same,GI50,[12],3.83 µM
same,TGI,[12],17.1 µM
same,CC50,[12]; [30],56.5 µM
same,GI50,[13],7.77 µM
same,TGI,[13],> 100 µM
same,CC50,[13]; [30],> 100 µM
same,GI50,[14],3.41 µM
same,TGI,[14],21.7 µM
same,CC50,[14]; [30],> 100 µM
same,GI50,[15],4.11 µM
same,TGI,[15],> 100 µM
same,CC50,[15]; [30],> 100 µM
same,GI50,[16],4.27 µM
same,TGI,[16],15.9 µM
same,CC50,[16]; [30],40.6 µM
same,GI50,[17],4.34 µM
same,TGI,[17],16.5 µM
same,CC50,[17]; [30],65.9 µM
same,GI50,[18],3.32 µM
same,TGI,[18],21.8 µM
same,CC50,[18]; [30],> 100 µM
same,GI50,[19],3.78 µM
same,TGI,[19],34.1 µM
same,CC50,[19]; [30],> 100 µM
same,GI50,[20],6.37 µM
same,TGI,[20],52.2 µM
same,CC50,[20]; [30],> 100 µM
same,GI50,[21],3.28 µM
same,TGI,[21],9.79 µM
same,CC50,[21]; [30],66.2 µM
same,GI50,[22],2.44 µM
same,TGI,[22],17.5 µM
same,CC50,[22]; [30],> 100 µM
same,GI50,[23],1.77 µM
same,TGI,[23],3.65 µM
same,CC50,[23]; [30],7.49 µM
same,GI50,[24],3.6 µM
same,TGI,[24],18.8 µM
same,CC50,[24]; [30],> 100 µM
same,GI50,[25],2.88 µM
same,TGI,[25],24.8 µM
same,CC50,[25]; [30],> 100 µM
same,GI50,[26],2.47 µM
same,TGI,[26],11.9 µM
same,CC50,[26]; [30],> 100 µM
same,GI50,[27],5.13 µM
same,TGI,[27],95.5 µM
same,CC50,[27]; [30],> 100 µM
same,GI50,[28],3.12 µM
same,TGI,[28],13.3 µM
same,CC50,[28]; [30],> 100 µM
same,GI50,[29],2.63 µM
same,TGI,[29],10.4 µM
same,CC50,[29]; [30],> 100 µM
